Our source for the EC50 values is ChEMBL document CHEMBL1147384, “Cytotoxic diterpenoids from the brown alga Dilophus ligulatus” (1993).

Values after ≈ are worked out from the molar mass of the structure shown.

Common to all, as to assay type: functional
Common to all, as to conditions: read-out: ED50 (the source's name)

Assay [1] deals with P388. The assay is described as follows: Cytotoxicity against mouse doxorubicin-resistant P388 cells. The essentials:
(§1)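 Run under the lab's standard cytotoxicity protocols with mercaptopurine as the positive standard. Activity is given as ED50 in μg/ml. Cells were human nasopharynx carcinoma KB, human lung carcinoma NSCLC-N6, murine leukemia P-388, and P-388/DOX, a P-388 line expressing the multidrug-resistance (mdr) gene.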

The nature of assay [2]: Cytotoxicity against human NSCLC-N6 cells. A digest of the protocol: as §1
Assay [3] relates to KB. In words: Cytotoxicity against human KB cells. A digest of the protocol: as §1
In assay [4] the test system is P388. In words: Cytotoxicity against mouse P388 cells. A digest of the protocol: as §1

Turning to `Sc1ncnc2nc[nH]c12` [MERCAPTOPURINE ANHYDROUS], the EC50 came out at 0.25 µg/mL (≈ 1.64 µM) in assay [1], 0.76 µg/mL (≈ 4.99 µM) in assay [2], 0.54 µg/mL (≈ 3.55 µM) in assay [3] and 0.7 µg/mL (≈ 4.6 µM) in assay [4].
The matching figures for `CC(=O)O[C@H]1C(=O)C2C1CC/C=C(\C)CC[C@@H]2[C@H](C)CCC=C(C)C` (some centres undefined) [ISOACETYLCORIACENONE]: above 10 µg/mL, 6.82 µg/mL (≈ 19.7 µM), above 10 µg/mL and 6 µg/mL (≈ 17.3 µM).
In the same order, the values of `CC(=O)OC[C@H]1/C(C=O)=C\C/C=C(\C)C[C@H](O)[C@@H]1[C@@H](C)CCC=C(C)C` [HYDROXYACETYLDICTYOLAL] are 9.3 µg/mL (≈ 25.7 µM), 10 µg/mL (≈ 27.6 µM), 2.1 µg/mL (≈ 5.79 µM) and 3.9 µg/mL (≈ 10.8 µM).
As for `CC(=O)O[C@H]1C[C@H](C)[C@H]2C[C@H]2C2=C(COC2=O)[C@H]1[C@H](C)CCC=C(C)C` [ACETOXYCRENULIDE], the EC50 in assay [1], in assay [2], in assay [3] and in assay [4] was above 10 µg/mL throughout.
In the case of `CC(=O)O[C@@H]1C(=O)C2C1CC/C=C(\C)CC[C@@H]2[C@H](C)CCC=C(C)C` (some centres undefined) [ACETYLCORIACENONE], the EC50 in assay [1] was above 10 µg/mL; in assay [2] it was 5.4 µg/mL (≈ 15.6 µM); in assay [3], above 10 µg/mL; in assay [4] it was 4.4 µg/mL (≈ 12.7 µM).
In the case of `CC(=O)O/C=C1/CC/C=C(\C)C[C@@H]2OC(=O)[C@H]1[C@H]2[C@@H](C)CCC=C(C)C` [DILOPHOLIDE], the EC50 in assay [1] was 12 µg/mL (≈ 33.3 µM); in assay [2] it was 3.3 µg/mL (≈ 9.15 µM); in assay [3] it was 1.5 µg/mL (≈ 4.16 µM); in assay [4], 0.5 µg/mL (≈ 1.39 µM).
